Measurements published in ChEMBL document CHEMBL1240350, “In vitro activity of CEM-101 against Streptococcus pneumoniae and Streptococcus pyogenes with defined macrolide resistance mechanisms” (Antimicrob Agents Chemother, 2010).
In brackets after ≈: the same amount, converted by molar mass.

Assays:
Streptococcus pneumoniae [1] = experiment: Antibacterial activity against macrolide-susceptible Streptococcus pneumoniae 7127 harboring S20N mutation in L4 ribosomal protein and A105V mutation in L22 ribosomal protein after 29 passages following overnight incubation by agar dilution method; assay type: functional
Streptococcus pyogenes [2] = experiment: Antibacterial activity against macrolide-resistant Streptococcus pyogenes 2094 harboring erm(A) gene after 5 passages following overnight incubation by agar dilution method
Streptococcus pyogenes [3] = experiment: Antibacterial activity against macrolide-susceptible Streptococcus pyogenes 2132 after 28 passages following overnight incubation by agar dilution method
Streptococcus pyogenes [4] = experiment: Antibacterial activity against macrolide-resistant Streptococcus pyogenes 2094 harboring erm(A) gene after 6 passages following overnight incubation by agar dilution method
Streptococcus pneumoniae [5] = experiment: Antibacterial activity against macrolide-resistant Streptococcus pneumoniae 1635 harboring erm(A) gene after 49 passages following overnight incubation by agar dilution method; assay type: functional
Streptococcus pyogenes [6] = experiment: Antibacterial activity against macrolide-resistant Streptococcus pyogenes 2094 harboring erm(A) gene after 34 passages following overnight incubation by agar dilution method
Streptococcus pneumoniae [7] = experiment: Antibacterial activity against macrolide-susceptible Streptococcus pneumoniae 7127 harboring S20N mutation in L4 ribosomal protein and A105V mutation in L22 ribosomal protein after 43 passages following overnight incubation by agar dilution method; assay type: functional
Streptococcus pneumoniae [8] = experiment: Antibacterial activity against macrolide-susceptible Streptococcus pneumoniae 7127 harboring S20N mutation in L4 ribosomal protein and A105V mutation in L22 ribosomal protein after 16 passages following overnight incubation by agar dilution method; assay type: functional
Streptococcus pneumoniae [9] = experiment: Antibacterial activity against macrolide-susceptible Streptococcus pneumoniae 1077 after 43 passages following overnight incubation by agar dilution method; assay type: functional
Streptococcus pneumoniae [10] = experiment: Antibacterial activity against macrolide-resistant Streptococcus pneumoniae 3009 harboring mutation in 23S rRNA after 20 passages following overnight incubation by agar dilution method; assay type: functional
Streptococcus pneumoniae [11] = experiment: Antibacterial activity against macrolide-resistant Streptococcus pneumoniae 1076 harboring erm(B) and mef(A) gene after 18 passages following overnight incubation by agar dilution method; assay type: functional
[12] = Tmax in human at 400 to 500 mg; settings: in vivo
Streptococcus pneumoniae [13] = experiment: Antibacterial activity against macrolide-susceptible Streptococcus pneumoniae 7127 harboring S20N mutation in L4 ribosomal protein and A105V mutation in L22 ribosomal protein after 38 passages following overnight incubation […]; assay type: functional
Summary of the method: (§1)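 S. pneumoniae parental strains were passaged daily in subinhibitory drug concentrations in cation-adjusted Mueller-Hinton broth with 5% lysed horse blood. Each passage was seeded from the tube 1 to 2 dilutions below the MIC whose turbidity matched the growth control. MICs of resistant clones were measured by CLSI macrodilution. Parent and clone identity was confirmed by PFGE of SmaI-digested DNA.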

Streptococcus pneumoniae [14] = experiment: Antibacterial activity against macrolide-resistant Streptococcus pneumoniae 2686 harboring mutation in L4 ribosomal protein after 25 passages following overnight incubation by […]; assay type: functional; summary of the method: as §1
Streptococcus pyogenes [15] = experiment: Antibacterial activity against macrolide-resistant Streptococcus pyogenes 2094 harboring erm(A) gene after 22 passages following overnight incubation by agar dilution method

CC[C@H]1OC(=O)[C@H](C)[C@@H](O[C@H]2C[C@@](C)(OC)[C@@H](O)[C@H](C)O2)[C@H](C)[C@@H](O[C@@H]2O[C@H](C)C[C@H](N(C)C)[C@H]2O)[C@](C)(O)C[C@@H](C)CN(C)[C@H](C)[C@@H](O)[C@]1(C)O [AZITHROMYCIN]
MIC (Streptococcus pneumoniae [1]): 0.5 µg/mL (≈ 0.668 µM)
MIC (Streptococcus pyogenes [2]): > 64 µg/mL
MIC (Streptococcus pyogenes [3]): 1 µg/mL (≈ 1.34 µM)

CC[C@H]1OC(=O)[C@H](C)[C@@H](O[C@H]2C[C@@](C)(OC)[C@@H](O)[C@H](C)O2)[C@H](C)[C@@H](O[C@@H]2O[C@H](C)C[C@H](N(C)C)[C@H]2O)[C@](C)(OC)C[C@@H](C)C(=O)[C@H](C)[C@@H](O)[C@]1(C)O [CLARITHROMYCIN]
MIC (Streptococcus pyogenes [4]): > 64 µg/mL
MIC (Streptococcus pneumoniae [5]): > 64 µg/mL

CCC[C@@H]1C[C@@H](C(=O)N[C@@H]([C@H]2O[C@H](SC)[C@H](O)[C@@H](O)[C@H]2O)[C@H](C)Cl)N(C)C1 [CLINDAMYCIN]
MIC (Streptococcus pyogenes [6]): > 64 µg/mL
MIC (Streptococcus pneumoniae [7]): 0.25 µg/mL (≈ 0.588 µM)

CC[C@H]1OC(=O)[C@@](C)(F)C(=O)[C@H](C)[C@@H](O[C@@H]2O[C@H](C)C[C@H](N(C)C)[C@H]2O)[C@](C)(OC)C[C@@H](C)C(=O)[C@H](C)[C@H]2N(CCCCn3cc(-c4cccc(N)c4)nn3)C(=O)O[C@]12C [SOLITHROMYCIN]
MIC (Streptococcus pneumoniae [8]): 0.125 µg/mL (≈ 0.148 µM)
MIC (Streptococcus pneumoniae [9]): 0.06 µg/mL (≈ 0.071 µM)
MIC (Streptococcus pneumoniae [10]): 0.25 µg/mL (≈ 0.296 µM)
MIC (Streptococcus pneumoniae [11]): 32 µg/mL (≈ 37.9 µM)
Tmax [12]: 4 h

CC[C@H]1OC(=O)[C@H](C)C(=O)[C@H](C)[C@@H](O[C@@H]2O[C@H](C)C[C@H](N(C)C)[C@H]2O)[C@](C)(OC)C[C@@H](C)C(=O)[C@H](C)[C@H]2N(CCCCn3cnc(-c4cccnc4)c3)C(=O)O[C@]12C [TELITHROMYCIN]
MIC (Streptococcus pneumoniae [13]): 0.06 µg/mL (≈ 0.0739 µM)
MIC (Streptococcus pneumoniae [14]): 0.5 µg/mL (≈ 0.616 µM)
MIC (Streptococcus pyogenes [15]): 0.25 µg/mL (≈ 0.308 µM)
